Calls of active or inactive are those of the source. No cut-off for these calls is given here.
Columns and labels:
[1] = tested on: 518A2; assay: Antiproliferative activity against human 518A2 cells after 72 hrs by MTT assay; assay type: functional, cell-based; details: for IC50: 518A2, 72 h
In short: (§1)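 MTT read-out after 72 h of continuous exposure. Viability is expressed as percentage of viable cells relative to untreated controls. IC50 comes from dose-response curves. Values are means±SD of four independent experiments (two for some entries). DMSO was below 1%, with vehicle controls at equal DMSO. Precipitation was excluded spectrometrically and microscopically.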

[2] = tested on: HT-29; assay: Antiproliferative activity against human HT-29 cells after 72 hrs by MTT assay; assay type: functional, cell-based; details: HT-29, 72 h; in short: as §1
[3] = tested on: A2780; assay: Antiproliferative activity against human A2780 cells after 72 hrs by SRB assay; assay type: functional, cell-based; details: A2780, 72 h
In short: (§2)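 Ovarian A2780 and cisplatin-resistant A2780cis cells were exposed for 72 h and stained with SRB. IC50 comes from dose-response curves, as means±SD of three independent experiments. Final DMSO was below 1%, with matched vehicle controls.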

[4] = Antiproliferative activity against human A2780cis cells after 72 hrs by SRB assay; assay type: functional, cell-based; in short: as §2
[5] = tested on: DLD-1; assay: Antiproliferative activity against human DLD1 cells after 72 hrs by MTT assay; assay type: functional, cell-based; details: DLD-1, 72 h; in short: as §1
[6] = tested on: EA.hy 926; assay: Antiproliferative activity against human EAhy926 cells after 72 hrs by MTT assay; assay type: functional, cell-based; details: EA.hy 926, 72 h; in short: as §1
[7] = tested on: PANC-1; assay: Antiproliferative activity against human PANC1 cells after 72 hrs by MTT assay; assay type: functional, cell-based; details: PANC-1, 72 h; in short: as §1
[8] = tested on: HCT-116; assay: Antiproliferative activity against human HCT116 cells after 72 hrs by MTT assay; assay type: functional, cell-based; details: HCT-116, 72 h; in short: as §1
[9] = Antiproliferative activity against human KB-V1/Vbl cells after 72 hrs by MTT assay; assay type: functional, cell-based; in short: as §1
[10] = Antiproliferative activity against human MCF7/Topo cells after 72 hrs by MTT assay; assay type: functional, cell-based; in short: as §1
[11] = tested on: EA.hy 926; assay: Antiangiogenic activity against human EAhy926 cells assessed as inhibition of tube formation on matrigel at 100 nM after 24 hrs by light microscopic analysis; assay type: functional, cell-based
In short: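 Ea.Hy926 endothelial hybrid cells were seeded on matrigel with compound and examined for tubular/cord-like network formation versus untreated controls. Viability under the same conditions was checked in parallel by MTT to exclude cytotoxic effects.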

[12] = tested on: EA.hy 926; assay: Cytotoxicity against human EAhy926 cells at 100 nM after 24 hrs by MTT assay relative to control; assay type: cell-based; details: ea.hy 926, 24 h, 0.1 µM
[13] = tested on: HT-29; assay: Cell cycle arrest in human HT-29 cells assessed as accumulation of cells at sub G1 phase at 100 nM after 24 hrs by propidium iodide staining-based flow cytometric analysis (reference value: 1.2 +/- 0.3%); assay type: functional
[14] = tested on: HT-29; assay: Cell cycle arrest in human HT-29 cells assessed as accumulation of cells at sub G1 phase at 250 nM after 24 hrs by propidium iodide staining-based flow cytometric analysis (reference value: 1.2 +/- 0.3%); assay type: functional
[15] = tested on: HT-29; assay: Cell cycle arrest in human HT-29 cells assessed as accumulation of cells at sub G1 phase at 350 nM after 24 hrs by propidium iodide staining-based flow cytometric analysis (reference value: 1.2 +/- 0.3%); assay type: functional
[16] = tested on: HT-29; assay: Cell cycle arrest in human HT-29 cells assessed as accumulation of cells at G1 phase at 100 nM after 24 hrs by propidium iodide staining-based flow cytometric analysis (reference value: 75.1 +/- 1.1%); assay type: functional
[17] = tested on: HT-29; assay: Cell cycle arrest in human HT-29 cells assessed as accumulation of cells at G1 phase at 250 nM after 24 hrs by propidium iodide staining-based flow cytometric analysis (reference value: 75.1 +/- 1.1%); assay type: functional
[18] = tested on: HT-29; assay: Cell cycle arrest in human HT-29 cells assessed as accumulation of cells at G1 phase at 350 nM after 24 hrs by propidium iodide staining-based flow cytometric analysis (reference value: 75.1 +/- 1.1%); assay type: functional
[19] = tested on: HT-29; assay: Cell cycle arrest in human HT-29 cells assessed as accumulation of cells at S phase at 100 nM after 24 hrs by propidium iodide staining-based flow cytometric analysis (reference value: 12.3 +/- 0.4%); assay type: functional
[20] = tested on: HT-29; assay: Cell cycle arrest in human HT-29 cells assessed as accumulation of cells at S phase at 250 nM after 24 hrs by propidium iodide staining-based flow cytometric analysis (reference value: 12.3 +/- 0.4%); assay type: functional
[21] = tested on: HT-29; assay: Cell cycle arrest in human HT-29 cells assessed as accumulation of cells at S phase at 350 nM after 24 hrs by propidium iodide staining-based flow cytometric analysis (reference value: 12.3 +/- 0.4%); assay type: functional
[22] = tested on: HT-29; assay: Cell cycle arrest in human HT-29 cells assessed as accumulation of cells at G2/M phase at 100 nM after 24 hrs by propidium iodide staining-based flow cytometric analysis (reference value: 11.4 +/- 1.4%); assay type: functional
[23] = tested on: HT-29; assay: Cell cycle arrest in human HT-29 cells assessed as accumulation of cells at G2/M phase at 250 nM after 24 hrs by propidium iodide staining-based flow cytometric analysis (reference value: 11.4 +/- 1.4%); assay type: functional
[24] = tested on: HT-29; assay: Cell cycle arrest in human HT-29 cells assessed as accumulation of cells at G2/M phase at 350 nM after 24 hrs by propidium iodide staining-based flow cytometric analysis (reference value: 11.4 +/- 1.4%); assay type: functional
[25] = tested on: 518A2; assay: Induction of apoptosis in human 518A2 cells at 100 nM after 24 hrs by TUNEL assay relative to control; assay type: functional
[26] = molecular target: Tubulin (Homo sapiens) (UniProt P68371+Q9H4B7+P0DPH7+P68366+Q13509+Q71U36+P04350+Q3ZCM7+P07437+P68363+Q9BQE3+Q6PEY2+Q13885+Q9BVA1+Q9BUF5); assay: Induction of microtubule disruption in human 518A2 cells at 100 nM after 3 hrs by DAPI staining-based fluorescence microscopic analysis; assay type: cell-based
In short: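 Microtubule organization in 518A2 melanoma cells was checked by tubulin immunofluorescence staining after 3 h exposure to 100 nM, with DAPI as the nuclear counterstain. Images come from two independent experiments.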

[27] = molecular target: Tubulin (Sus scrofa, UniProt P02554+P02550); assay: Inhibition of porcine brain tubulin polymerization after 2 hrs
[28] = tested on: 518A2; assay: Effect on F-actin in human 518A2 cells assessed as thick stress fibers formation at 100 nM after 3 hrs by DAPI staining-based fluorescence microscopic analysis; assay type: cell-based
In short: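 518A2 melanoma cells were treated with 100 nM for 3 h. Filamentous actin was fluorescence-labelled, nuclei were counterstained with DAPI, and the cells were imaged by fluorescence microscopy. Images come from two independent experiments.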

[29] = tested on: 518A2; assay: Antimigratory activity against human 518A2 cells at 50 nM after 48 hrs by wound healing assay; assay type: functional, cell-based
[30] = tested on: Chorioallantoic membrane; assay: Antiangiogenic activity in Leghorn chicken embryo chorioallantoic membrane assessed as induction of hemorrhages at 5 nmol after 6 hrs by light microscopic analysis; assay type: functional, tissue-based; details: Gallus gallus
In short: (§3)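 Fertilized chicken eggs, CAM assay. Compound was applied topically into a small silicon foil ring placed on the CAM. The membrane and its extraembryonal blood vessels were monitored over 24 h, with observations at 6 h and 24 h post application.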

[31] = tested on: Chorioallantoic membrane; assay: Antiangiogenic activity in Leghorn chicken embryo chorioallantoic membrane assessed as reduction in blood vessel area at 5 nmol after 6 hrs by light microscopic analysis relative to control; assay type: functional, tissue-based; design: scale not given: the % may be the effect or the level left; details: Gallus gallus
In short: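 The CAM assay was run with topical application into a silicon foil ring atop the CAM of fertilized chicken eggs. Area covered by blood vessels was quantified by fractal analysis relative to control.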

[32] = tested on: Chorioallantoic membrane; assay: Antiangiogenic activity in Leghorn chicken embryo chorioallantoic membrane assessed as effect on blood vessel length at 5 nmol after 6 hrs by light microscopic analysis; assay type: functional, tissue-based; details: Gallus gallus; in short: as §3
[33] = tested on: 518A2; assay: Induction of apoptosis in human 518A2 cells assessed as accumulation at subG1 phase; assay type: functional, cell-based
[34] = tested on: 518A2; assay: Induction of cell cycle arrest in human 518A2 cells; assay type: functional, cell-based
[35] = tested on: HT-29; assay: Cell cycle arrest in human HT-29 cells assessed as accumulation of cells at G2/M phase after 24 hrs by propidium iodide staining-based flow cytometric analysis; assay type: functional
[36] = tested on: Chorioallantoic membrane; assay: Antiangiogenic activity in Leghorn chicken embryo chorioallantoic membrane assessed as reduction in size of main blood vessels at 5 nmol after 6 hrs by light microscopic analysis; assay type: functional, tissue-based; details: Gallus gallus; in short: as §3
[37] = tested on: Chorioallantoic membrane; assay: Antiangiogenic activity in Leghorn chicken embryo chorioallantoic membrane assessed as induction of contraction at 5 nmol after 6 to 24 hrs by light microscopic analysis; assay type: functional, tissue-based; details: Gallus gallus; in short: as §3
[38] = tested on: Chorioallantoic membrane; assay: Antiangiogenic activity in Leghorn chicken embryo chorioallantoic membrane assessed as induction of irritation at 5 nmol after 6 to 24 hrs by light microscopic analysis; assay type: functional, tissue-based; details: Gallus gallus; in short: as §3
[39] = Toxicity in human A2780 cells xenografted nude mouse at 30 mg/kg administered on every other day and measured after 24 hrs; assay type: organism-based; details: in vivo
[40] = molecular target: Tubulin (Sus scrofa) (UniProt P02554+P02550); assay: Inhibition of porcine brain tubulin polymerization at 10 uM after 2 hrs relative to control
Sequence of Tubulin (Sus scrofa) (P02550 whole entry, looked up): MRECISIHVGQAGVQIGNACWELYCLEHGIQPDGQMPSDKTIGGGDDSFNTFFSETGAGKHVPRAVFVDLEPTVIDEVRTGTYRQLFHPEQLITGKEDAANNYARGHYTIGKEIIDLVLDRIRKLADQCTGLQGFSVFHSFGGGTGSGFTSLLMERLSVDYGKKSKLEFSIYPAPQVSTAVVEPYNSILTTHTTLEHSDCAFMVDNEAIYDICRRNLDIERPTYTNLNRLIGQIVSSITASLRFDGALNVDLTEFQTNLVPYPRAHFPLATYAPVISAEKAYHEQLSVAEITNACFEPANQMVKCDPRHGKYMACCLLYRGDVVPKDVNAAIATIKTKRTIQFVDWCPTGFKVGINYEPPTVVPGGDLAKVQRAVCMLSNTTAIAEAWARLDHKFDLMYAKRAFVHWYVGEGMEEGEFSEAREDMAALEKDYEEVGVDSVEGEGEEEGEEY
Sequence of Tubulin (Sus scrofa) (P02554 whole entry, looked up): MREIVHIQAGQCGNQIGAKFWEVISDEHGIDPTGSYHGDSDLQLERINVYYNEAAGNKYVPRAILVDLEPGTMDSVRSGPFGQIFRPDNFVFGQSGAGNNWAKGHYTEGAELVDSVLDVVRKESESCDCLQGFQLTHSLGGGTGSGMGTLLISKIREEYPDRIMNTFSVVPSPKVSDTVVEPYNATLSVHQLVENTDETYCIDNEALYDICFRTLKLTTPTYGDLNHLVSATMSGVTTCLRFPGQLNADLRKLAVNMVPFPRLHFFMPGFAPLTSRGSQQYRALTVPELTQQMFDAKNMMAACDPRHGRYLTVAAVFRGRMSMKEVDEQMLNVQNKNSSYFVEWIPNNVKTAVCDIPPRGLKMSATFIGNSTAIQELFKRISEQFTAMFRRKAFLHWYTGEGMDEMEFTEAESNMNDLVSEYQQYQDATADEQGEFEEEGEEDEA
In short: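 In a brief single-concentration run, purified tubulin polymerization was measured at 10 µM and expressed as percent of vehicle-treated controls.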

[41] = tested on: Chorioallantoic membrane; assay: Antiangiogenic activity in Leghorn chicken embryo chorioallantoic membrane assessed as disruption of smaller blood vessels at 5 nmol after 6 hrs by light microscopic analysis; assay type: functional, tissue-based; details: Gallus gallus; in short: as §3
[42] = tested on: Chorioallantoic membrane; assay: Antiangiogenic activity in Leghorn chicken embryo chorioallantoic membrane assessed as induction of hemorrhages at 5 nmol after 24 hrs by light microscopic analysis; assay type: functional, tissue-based; details: Gallus gallus; in short: as §3
[43] = tested on: Chorioallantoic membrane; assay: Antiangiogenic activity in Leghorn chicken embryo chorioallantoic membrane assessed as reduction in diameter of main blood vessel at 5 nmol after 24 hrs by light microscopic analysis; assay type: functional, tissue-based; details: Gallus gallus; in short: as §3
[44] = tested on: A2780; assay: Antivascular activity against human A2780 cells xenografted in nude mouse assessed as tumor discoloration at 200 mg/kg administered on every other day and measured after 24 hrs; assay type: functional, organism-based; details: in the assay text read “administered as single dose” for “administered on every other day”
In short: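 Mice bore A2780 tumor xenografts. Compound was formulated in tween80/ethanol (1:1) and injected as single doses. Tumors were inspected for discoloration as a sign of vascular disruption, and treated tumors were examined histologically for hemorrhage and necrosis.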

[45] = tested on: Chorioallantoic membrane; assay: Antiangiogenic activity in Leghorn chicken embryo chorioallantoic membrane assessed as disruption of smaller blood vessels at 5 nmol after 24 hrs by light microscopic analysis; assay type: functional, tissue-based; details: Gallus gallus; in short: as §3

IC50 [2] [µM]	IC50 [3] [µM]	IC50 [5] [µM]	IC50 [7] [µM]	SMILES	Activity [1]	IC50 [1] [µM]	IC50 [4] [µM]	IC50 [6] [µM]	Activity [13] [%]	Activity [14] [%]	Activity [15] [%]	Activity [16] [%]	Activity [17] [%]	Activity [18] [%]	Activity [19] [%]	Activity [20] [%]	Activity [21] [%]	Activity [22] [%]	Activity [23] [%]	Activity [24] [%]	other results
0.0521	0.0121	0.0395	0.0147	COc1c(Br)cc(C2C(C#N)=C(N)Oc3c2ccc2ccccc32)cc1Br (centres undefined)	Dose-dependent effect	0.0244	0.0158	0.0159	2.7	4.4	5.3	51.8	26.8	19.9	19.4	13.9	10.6	26.1	55	64.3	IC50 [8]: 0.0191 µM; IC50 [9]: 0.0334 µM; IC50 [10]: 0.0248 µM; Activity [11]: Active; Activity [12]: > 68%; Activity [25]: 46.5%; Activity [26]: Active; I50 [27]: 13 µM; Activity [28]: Active; Activity [29]: Active; Activity [30]: inactive; Activity [31]: 45%; Activity [32]: Active; Activity [33]: Active; Activity [34]: inactive; Activity [35]: Dose-dependent effect; Activity [36]: Active; Activity [37]: Active; Activity [38]: Active; Activity [39]: Toxic
0.172	0.0485	–	–	N#CC1=C(N)Oc2c(ccc3ccccc23)C1c1ccc(Cl)c(F)c1 (centres undefined)	Dose-dependent effect	0.425	0.0573	–	9.3	25	27	56	15.4	21	14.7	9.4	14.9	20.5	50.4	34	inhibition [40]: 44.1%
0.11	0.0148	0.0026	< 0.0001	N#CC1=C(N)Oc2c(ccc3ccccc23)C1c1cccc(C#N)c1 (centres undefined)	Dose-dependent effect	< 0.0001	0.0179	0.0043	4.2	11.8	10.6	51	59.6	60.5	25.1	18.5	15.6	19.7	10.1	13.3	IC50 [9]: < 0.0001 µM; IC50 [10]: 0.00041 µM; Activity [11]: Active; Activity [12]: > 68%; Activity [25]: 69.4%; Activity [26]: Active; Activity [28]: Active; Activity [29]: Active; Activity [41]: Active; Activity [30]: Active; Activity [42]: inactive; Activity [43]: Active; Activity [31]: 56%; Activity [32]: Active; Activity [44]: inactive; Activity [45]: inactive

Reference: ChEMBL document CHEMBL4330063, “New naphthopyran analogues of LY290181 as potential tumor vascular-disrupting agents” (Eur J Med Chem, 2019)
